# Measured values: ChEMBL document CHEMBL2375313, “Synthesis, in vitro antitumor evaluation and DNA-binding study of novel tetrahydroquinolines and some derived tricyclic and tetracyclic ring systems” (Eur J Med Chem, 2013)
# Key:
# SK-MEL-5 = test: Cytotoxicity against human SK-MEL-5 cells assessed as growth inhibition at 10 uM after 48 hrs by sulphorhodamine B assay; assay type: functional; conditions: SK-MEL-5, 48 h, read-out: GI
# Summary of the method: (§1)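 NCI-60 one-dose screen per the NCI Drug Evaluation Branch protocol. Cells given a single 10 µM concentration with 48 h continuous exposure. Growth estimated by sulphorhodamine B protein assay. Result expressed as percentage growth inhibition relative to untreated growth.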
# A549 = test: Cytotoxicity against human A549 cells assessed as growth inhibition at 10 uM after 48 hrs by sulphorhodamine B assay; assay type: functional; conditions: A549, 48 h, read-out: GI; summary of the method: as §1
# T47D = test: Cytotoxicity against human T47D cells assessed as growth inhibition at 10 uM after 48 hrs by sulphorhodamine B assay; assay type: functional; conditions: read-out: GI; summary of the method: as §1
# IGROV-1 = test: Cytotoxicity against human IGROV1 cells assessed as growth inhibition at 10 uM after 48 hrs by sulphorhodamine B assay; assay type: functional; conditions: IGROV-1, 48 h, read-out: GI; summary of the method: as §1
# [1] = Cytotoxicity against human breast cancer cells after 48 hrs by sulphorhodamine B assay; assay type: functional; conditions: Cancer cell lines
# [2] = Cytotoxicity against human leukemia cells after 48 hrs by sulphorhodamine B assay; assay type: functional; conditions: Leukemia cell
# [3] = Displacement of methyl green from DNA (unknown origin) after 24 hrs
# Summary of the method: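 DNA-methyl green complex was stirred in 0.05 M Tris-HCl pH 7.5 with 7.5 mmol MgSO4 at 37 °C for 24 h. Compound was dried down from EtOH in tubes and the DNA-methyl green solution added. A630 was read initially and after 24 h dark incubation at room temperature, corrected and normalized to untreated complex. IC50 is the concentration giving a 50% absorbance decrease; mean ± SD, n = 6.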
# SR = test: Cytotoxicity against human SR cells assessed as growth inhibition at 10 uM after 48 hrs by sulphorhodamine B assay; assay type: functional; conditions: read-out: GI; summary of the method: as §1
# [4] = Cytotoxicity against human colon cancer cells after 48 hrs by sulphorhodamine B assay; assay type: functional; conditions: Cancer cell lines
# [5] = Cytotoxicity against human ovarian cancer cells after 48 hrs by sulphorhodamine B assay; assay type: functional; conditions: Cancer cell lines
# [6] = Cytotoxicity against human renal cancer cells after 48 hrs by sulphorhodamine B assay; assay type: functional; conditions: Cancer cell lines
# [7] = Cytotoxicity against human prostate cancer cells after 48 hrs by sulphorhodamine B assay; assay type: functional; conditions: Cancer cell lines
# [8] = Cytotoxicity against human CNS cancer cells after 48 hrs by sulphorhodamine B assay; assay type: functional; conditions: Cancer cell lines
# A498 = test: Cytotoxicity against human A498 cells assessed as growth inhibition at 10 uM after 48 hrs by sulphorhodamine B assay; assay type: functional; conditions: A498, 48 h, read-out: GI; summary of the method: as §1
# CCRF-CEM = test: Cytotoxicity against human CCRF-CEM cells assessed as growth inhibition at 10 uM after 48 hrs by sulphorhodamine B assay; assay type: functional; conditions: read-out: GI; summary of the method: as §1
# NCI/ADR-RES = test: Cytotoxicity against human NCI/ADR-RES cells assessed as growth inhibition at 10 uM after 48 hrs by sulphorhodamine B assay; assay type: functional; conditions: read-out: GI; summary of the method: as §1
# MDA-MB-468 = test: Cytotoxicity against human MDA-MB-468 cells assessed as growth inhibition at 10 uM after 48 hrs by sulphorhodamine B assay; assay type: functional; conditions: MDA-MB-468, 48 h, read-out: GI; summary of the method: as §1
# [9] = Cytotoxicity against human non-small cell lung cancer cells after 48 hrs by sulphorhodamine B assay; assay type: functional; conditions: Cancer cell lines
# [10] = Cytotoxicity against human melanoma cells after 48 hrs by sulphorhodamine B assay; assay type: functional; conditions: Melanoma cell
# [11] = read-out: LC50 (the source's name)
smiles,measurement,setting,value
CC1CCCc2c1nc1nc(SCC(=O)c3ccccc3)nc(N)c1c2-c1ccc(Cl)cc1 (configuration not stated),inhibition of growth at 10 µM,SK-MEL-5,67%
same,inhibition of growth at 10 µM,A549,17.6%
same,inhibition of growth at 10 µM,T47D,72.6%
same,inhibition of growth at 10 µM,IGROV-1,< 10%
same,GI50,[1],79.3 µM
same,TGI,[1],89.6 µM
same,CC50,[1]; [11],> 100 µM
same,GI50,[2],34.7 µM
same,LC50,[2],93.3 µM
same,TGI,[2],65.1 µM
same,IC50,[3],0.061 µg/mL
same,inhibition of growth at 10 µM,SR,< 10%
same,GI50,[4],> 100 µM
same,TGI,[4],86.5 µM
same,CC50,[4]; [11],> 100 µM
same,GI50,[5],80.6 µM
same,TGI,[5],95.5 µM
same,CC50,[5]; [11],> 100 µM
same,GI50,[6],51.8 µM
same,LC50,[6],> 100 µM
same,TGI,[6],> 100 µM
same,GI50,[7],75.5 µM
same,LC50,[7],> 100 µM
same,TGI,[7],> 100 µM
same,GI50,[8],62.3 µM
same,LC50,[8],> 100 µM
same,TGI,[8],84.1 µM
same,inhibition of growth at 10 µM,A498,21.2%
same,inhibition of growth at 10 µM,CCRF-CEM,60.1%
same,inhibition of growth at 10 µM,NCI/ADR-RES,12.8%
same,inhibition of growth at 10 µM,MDA-MB-468,22.9%
same,GI50,[9],46.1 µM
same,TGI,[9],> 100 µM
same,CC50,[9]; [11],> 100 µM
same,GI50,[10],58 µM
same,TGI,[10],> 100 µM
same,CC50,[10]; [11],> 100 µM
CCSc1nc(N)c2c(-c3ccc(Cl)cc3)c3c(nc2n1)C(C)CCC3 (configuration not stated),inhibition of growth at 10 µM,SK-MEL-5,< 10%
same,inhibition of growth at 10 µM,A549,18.1%
same,inhibition of growth at 10 µM,T47D,39.5%
same,inhibition of growth at 10 µM,IGROV-1,39%
same,IC50,[3],0.127 µg/mL
same,inhibition of growth at 10 µM,SR,37.9%
same,inhibition of growth at 10 µM,A498,21.7%
same,inhibition of growth at 10 µM,CCRF-CEM,28.4%
same,inhibition of growth at 10 µM,NCI/ADR-RES,12.8%
same,inhibition of growth at 10 µM,MDA-MB-468,30.8%
